One may read the MIC as the lowest concentration that inhibits growth of the organism. The term IC50 denotes the midpoint of a concentration-inhibition curve. A low value points to higher potency.

In ChEMBL document CHEMBL2321650, “Novel HldE-K inhibitors leading to attenuated Gram negative bacterial virulence” (J Med Chem, 2013) one finds MIC and IC50 data, which are given here for 55 compounds.

In assay [1] the test system is Escherichia coli. The assay can be described thus: Antimicrobial activity against acrAB, tolC-deficient Escherichia coli str. K-12 substr. MG1655 after overnight incubation in absence of erythromycin. It counts as functional. The procedure, abridged: (§1)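 Broth microdilution MIC in cation-adjusted MHB, final inoculum 5 × 10⁵ CFU/mL from early-to-log preculture; serial compound dilutions in 2% DMSO, overnight at 35 °C, growth scored visually. Each strain tested with and without erythromycin (1 μg/mL for K12 ΔacrAB ΔtolC, 8 μg/mL for K1 wild type, 1 μg/mL for K1 ΔtolC).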

For assay [2], the system named is Escherichia coli. The assay can be described thus: Antimicrobial activity against tolC-deficient Escherichia coli O18:K1:H7 after overnight incubation in presence of erythromycin. Format: functional. In short, it runs like this:
as §1

Assay [3] can be described thus: Inhibition of Escherichia coli O18:K1 C7 hldE-K expressed in Escherichia coli BL21 using beta-heptose 7-phosphate as substrate incubated for 30 mins prior to substrate addition measured after 30 mins by luminescence assay. In short, it runs like this:
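E. coli HldE (His-tagged, IPTG-induced, Ni-NTA-purified), 3 nM, preincubated 30 min at room temperature with inhibitor in Hepes pH 7.5, MnCl₂, KCl, 0.012% Triton-X100, DTT, MBP. Reaction with 0.2 μM heptose 7-phosphate and 0.2 μM ATP, 30 min at room temperature. Remaining ATP read by luciferase/luciferin luminescence; 6−10 concentrations fitted to a Langmuir model for IC50.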

Assay [4] deals with Escherichia coli. The assay can be described thus: Antimicrobial activity against acrAB, tolC-deficient Escherichia coli str. K-12 substr. MG1655 after overnight incubation in presence of erythromycin. It counts as functional. In short, it runs like this:
as §1

In assay [5] the test system is Escherichia coli. The assay can be described thus: Antimicrobial activity against tolC-deficient Escherichia coli O18:K1:H7 after overnight incubation in absence of erythromycin. Format: functional. The procedure, abridged:
as §1

Bounds are passed on as bounds.

As to `Oc1ccc2sc(CNc3nncc(-c4c(Cl)cccc4Cl)n3)nc2c1`, the MIC against Escherichia coli [1], in the assay on Escherichia coli [2], with Escherichia coli [4] and in the assay on Escherichia coli [5] was more than 32 µg/mL in each case. The same compound yielded an IC50 in assay [3] of 0.075 µM.

On to `COc1ccc2sc(CNc3nncc(C(C)C)n3)nc2c1`, for which, in assay [3], the IC50 is more than 300 µM. Same read-out and setting: the value for `COc1cccc(OC)c1-c1cnnc(NCc2nc(C)c(C)s2)n1` was 6 µM; that for `COc1cccc(OC)c1-c1cnnc(NCc2nc(C)c(CCO)s2)n1` was more than 300 µM. The same measure, in the same setting: with `COc1cccc(OC)c1-c1cnnc(N(C)Cc2nc(C)c(C)s2)n1` the figure was 5 µM; with `COc1cccc(OC)c1-c1cnnc(NCc2nc3ccc(Cl)cc3s2)n1`, 27 µM; with `COc1cccc(OC)c1-c1cnnc(NCc2nc3ccccc3n2C)n1`, more than 300 µM. On the same count and under the same terms, the value for `COc1cccc(OC)c1-c1cnnc(N(CCC(=O)O)Cc2nc3ccccc3s2)n1` was 46 µM. Regarding `COc1cccc(OC)c1-c1cnnc(NCc2cc3ccccc3s2)n1`, in assay [3], the IC50 was more than 300 µM. Same read-out and setting: with `COc1cccc(OC)c1-c1cnnc(NCc2ccccn2)n1` the figure was more than 300 µM. Consider `COc1cccc(OC)c1-c1cnnc(N(CC(=O)O)Cc2nc3ccccc3s2)n1`, for which the IC50 in assay [3] was 2 µM. This lies in the single-digit micromolar range. In assay [3], `COC(=O)c1ccc2nc(CNc3nncc(-c4c(OC)cccc4OC)n3)sc2c1` returned an IC50 of 89 µM. On the same count and under the same terms, with `COc1cccc(OC)c1-c1cnnc(NCc2nc3cc(Cl)ccc3s2)n1` the figure was 1.6 µM. For `COc1ccc2sc(CNc3nncc(-c4c(C)cccc4C)n3)nc2c1`, the MIC against Escherichia coli [1], in the assay on Escherichia coli [2], in the assay on Escherichia coli [4] and against Escherichia coli [5] was more than 32 µg/mL in each case. In assay [3], this compound had an IC50 of 0.36 µM. For `COc1ccc2sc(CNc3nncc(-c4c(C)cc(Br)cc4C)n3)nc2c1`, 1.2 µM corresponded to half-maximal inhibition in assay [3] (IC50).

For the compound `COc1ccc2sc(CNc3nncc(N4CCCCC4CO)n3)nc2c1` (stereo unspecified), in assay [3], the IC50 is more than 300 µM.

`Cc1oc(-c2ccccc2)nc1C(=O)N(CC(=O)O)Cc1ccccn1` displayed a 50% inhibitory concentration (IC50) in assay [3] of 51 µM. This counts as double-digit micromolar. For `CS(=O)(=O)NC(=O)COc1ccc2sc(CNc3nncc(-c4c(Cl)cccc4Cl)n3)nc2c1`, the MIC with Escherichia coli [1], in the assay with Escherichia coli [2], in the assay on Escherichia coli [4] and in the assay on Escherichia coli [5] was more than 32 µg/mL in each case. The compound also registered an IC50 in assay [3] of 0.016 µM.

`COc1cccc(OC)c1-c1cnnc(OCc2nc(C)c(C)s2)n1` gave an IC50 in assay [3] of 40 µM. That is a double-digit micromolar value. As to `COc1ccc2sc(CNc3nncc(-c4cc(-c5ccn[nH]5)ccc4Cl)n3)nc2c1`, the MIC against Escherichia coli [1], with Escherichia coli [2], with Escherichia coli [4] and against Escherichia coli [5] was more than 32 µg/mL in each case. In assay [3], the IC50 amounted to 0.053 µM. Compound `COc1ccc2sc(CNc3nncc(N4[C@H](C)CCC[C@@H]4C)n3)nc2c1` came in with an IC50 in assay [3] of more than 300 µM. Still for that read-out and setting: the value for `COc1cccc(OC)c1-c1cnnc(NCc2nc3c(s2)CCCC3)n1` was 1.9 µM; that for `COc1ccc2sc(CNc3nncc(-c4c(C)cc(N)cc4C)n3)nc2c1` was 0.32 µM. Same read-out and setting: with `COc1cccc(OC)c1-c1cnnc(NCc2nc3cc(C)ccc3s2)n1` the figure was 1.5 µM; with `COc1cccc(OC)c1-c1cnnc(NCc2nc3ccccc3[nH]2)n1`, more than 300 µM. Still for that read-out and setting: with `COc1ccc2sc(CNc3nncc(-c4ccccc4Cl)n3)nc2c1` the figure was 1.4 µM; with `COc1cccc(OC)c1-c1cnnc(NCc2nc3ccc(CO)cc3s2)n1`, 15 µM.

For `COc1cccc(OC)c1-c1cnnc(NCc2nc3ccc(NC(C)=O)cc3s2)n1`, the midpoint of inhibition in assay [3], the IC50, lay at 49 µM. The compound `COc1ccc2sc(CNc3nncc(C(C)(C)O)n3)nc2c1` displayed an IC50 in assay [3] of more than 300 µM. On the same count and under the same terms, the value for `COc1cccc(OC)c1-c1cnnc(N2CCCCC2c2nc3ccccc3s2)n1` (stereo unspecified) was more than 300 µM; that for `COc1ccc2sc(CNc3nncc(-c4c(F)cccc4F)n3)nc2c1` was 2.4 µM; that for `NCCOc1ccc2sc(CNc3nncc(-c4c(Cl)cccc4Cl)n3)nc2c1` was 0.185 µM. On the same count and under the same terms, the value for `COc1cccc(OC)c1-c1cnnc(NC(C)c2nc(C)c(C)s2)n1` (stereo unspecified) was 54 µM.

On to `CCOC(=O)c1sc(CNc2nncc(-c3c(OC)cccc3OC)n2)nc1C`, for which the half-inhibitory concentration (IC50) in assay [3] is more than 300 µM. The same measure, in the same setting: the value for `COc1cccc(OC)c1-c1cnnc(NCc2nc3ccccc3o2)n1` was 34 µM. `COc1ccc2sc(CNc3nncc(-c4c(C)cc(NCCN(C)C)cc4C)n3)nc2c1`: the MIC with Escherichia coli [1], in the assay on Escherichia coli [2], in the assay on Escherichia coli [4] and against Escherichia coli [5] was more than 32 µg/mL in each case. This compound registered an IC50 in assay [3] of 0.082 µM. `COc1cccc(OC)c1-c1cnnc(NCc2cc(C)n(C)n2)n1` displayed an IC50 in assay [3] of 25 µM. Consider `NC(=O)COc1ccc2sc(CNc3nncc(-c4c(Cl)cccc4Cl)n3)nc2c1`, for which the MIC with Escherichia coli [1], in the assay with Escherichia coli [2], in the assay on Escherichia coli [4] and in the assay with Escherichia coli [5] was more than 32 µg/mL throughout. In assay [3], this compound had an IC50 of 0.067 µM.

Turning to `COc1ccc2sc(CNc3nncc(-c4c(C)cc(NC(C)=O)cc4C)n3)nc2c1`, the MIC against Escherichia coli [1], in the assay on Escherichia coli [2], in the assay with Escherichia coli [4] and with Escherichia coli [5] was more than 32 µg/mL in each case. In assay [3], the IC50 stood at 0.24 µM. The compound `COc1cccc(OC)c1-c1cnnc(NCc2nc3ccc(O)cc3s2)n1` returned an IC50 in assay [3] of 3.4 µM. The same measure, in the same setting: with `COc1cccc(OC)c1-c1cnnc(NCc2ccc3ccccc3n2)n1` the figure was more than 300 µM; with `COc1cccc(OC)c1-c1cnnc(NCc2cc(C)c(C)o2)n1`, more than 300 µM; with `COc1ccc2sc(CNc3nncc(-c4cc(Br)ccc4Cl)n3)nc2c1`, 0.76 µM. Turning to `O=C(CO)NCCOc1ccc2sc(CNc3nncc(-c4c(Cl)cccc4Cl)n3)nc2c1`, the MIC in the assay on Escherichia coli [1] is more than 32 µg/mL; in the assay with Escherichia coli [2] it was more than 32 µg/mL; in the assay on Escherichia coli [4], 4 µg/mL; against Escherichia coli [5] it was more than 32 µg/mL. Besides, in assay [3], half-maximal inhibition (IC50) was put at 0.071 µM. In assay [3], `COc1cccc(OC)c1-c1cnnc(N(CCCO)Cc2nc3ccccc3s2)n1` returned an IC50 of more than 300 µM.

Turning to `COc1ccc2sc(CNc3nncc(-c4c(OC)ccc5ccccc45)n3)nc2c1`, the MIC in the assay on Escherichia coli [1], in the assay on Escherichia coli [2], with Escherichia coli [4] and with Escherichia coli [5] was more than 32 µg/mL in each case. In assay [3], the IC50 turned out to be 0.051 µM. In turn, `COc1cccc(OC)c1-c1cnnc(NCc2nc3cc(OCC(=O)O)ccc3s2)n1` showed an IC50 in assay [3] of 0.25 µM. The same measure, in the same setting: with `COc1cccc(OC)c1-c1cnnc(NCc2nc3cc(O)ccc3s2)n1` the figure was 0.39 µM; with `COc1ccc2sc(CNc3nncc(-c4cc(-c5cccnc5)ccc4Cl)n3)nc2c1`, 0.15 µM; with `COc1ccc2sc(CNc3nncc(-c4cc(NC(C)=O)ccc4Cl)n3)nc2c1`, 1.4 µM.

Regarding `COc1ccc2sc(CNc3nncc(-c4c(C)cc(C#N)cc4C)n3)nc2c1`, the IC50 in assay [3] is 1.4 µM. On the same count and under the same terms, the value for `COc1ccc2sc(CNc3nncc(-c4c(C)cc(-c5ccc(OC)nc5)cc4C)n3)nc2c1` was 0.89 µM. `COc1ccc2sc(CNc3nncc(-c4c(OC)cccc4OC)n3)nc2c1`: the IC50 in assay [3] is 0.67 µM. Same read-out and setting: the value for `COc1cccc(OC)c1-c1cnnc(NCc2nc3cc(N)ccc3s2)n1` was 1.4 µM. As to `COc1cccc(OC)c1-c1cnnc(NCc2nc3cc(NC(C)=O)ccc3s2)n1`, the IC50 in assay [3] was 7.6 µM. Against the preceding compound, the IC50 is about 5.4-fold higher.
